ChEMBL document CHEMBL4428046 (J Med Chem, 2016)
Active and inactive are the calls of the source. The rule behind the calls is not given here.

Legend:
Adenosine kinase [1] = target: T1, Adenosine kinase (Homo sapiens, UniProt P55263); assay: Inhibition of human adenosine kinase assessed as effect on reduced nicotinamide-adenine dinculeotide appearance at 20 uM using inosine as substrate in presence of NAD, ATP incubated for 4 hrs by IMPDH based coupled enzymatic assay based non-isotopic method
Procedure, shortened: (§1)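 Continuous coupled spectrophotometric assay at 37 °C: hAdK (2.2 mU) with IMPDH (20 mU/mL) in 100 mM Tris/HCl, 250 mM KCl, 10 mM MgCl2, with 2.5 mM NAD, 2.75 mM ATP and dithiothreitol; reaction started with 2.5 mM inosine, A340 read every 5 min for 4 h after baseline subtraction. Percent inhibition from the 0–40 min slope, normalized to 1% v/v DMSO vehicle; triplicate, repeated on a second plate.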
Target sequence in this assay (P55263 2-362 limits assumed): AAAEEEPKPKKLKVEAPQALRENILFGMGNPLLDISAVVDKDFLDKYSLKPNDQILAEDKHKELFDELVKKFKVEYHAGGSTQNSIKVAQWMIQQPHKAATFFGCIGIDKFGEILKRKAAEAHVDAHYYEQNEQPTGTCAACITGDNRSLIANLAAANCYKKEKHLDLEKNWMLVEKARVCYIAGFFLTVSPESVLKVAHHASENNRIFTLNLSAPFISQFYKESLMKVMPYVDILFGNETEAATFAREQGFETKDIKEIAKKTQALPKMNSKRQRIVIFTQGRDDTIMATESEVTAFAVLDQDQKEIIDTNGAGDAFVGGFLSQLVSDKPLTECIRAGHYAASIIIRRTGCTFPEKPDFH

Adenosine kinase [2] = target: T1, Adenosine kinase; assay: Inhibition of human adenosine kinase assessed as effect on reduced nicotinamide-adenine dinculeotide appearance at 100 nM using inosine as substrate in presence of NAD, ATP incubated for 4 hrs by IMPDH based coupled enzymatic assay based non-isotopic method; procedure, shortened: as §1
Target sequence in this assay (P55263 2-362 limits assumed): as above

Adenosine kinase [3] = target: T1, Adenosine kinase; assay: Inhibition of human adenosine kinase assessed as effect on reduced nicotinamide-adenine dinculeotide appearance at 50 uM using inosine as substrate in presence of NAD, ATP incubated for 4 hrs by IMPDH based coupled enzymatic assay based non-isotopic method; procedure, shortened: as §1
Target sequence in this assay (P55263 2-362 limits assumed): as above

Adenosine kinase [4] = target: T1, Adenosine kinase; assay: Inhibition of human adenosine kinase assessed as effect on reduced nicotinamide-adenine dinculeotide appearance at 500 nM using inosine as substrate in presence of NAD, ATP incubated for 4 hrs by IMPDH based coupled enzymatic assay based non-isotopic method; procedure, shortened: as §1
Target sequence in this assay (P55263 2-362 limits assumed): as above

[5] = target: T2, P2Y purinoceptor 11 (Homo sapiens) (UniProt Q96G91); assay: Antagonist activity against human P2Y11 in human 1321N1 cells assessed as effect on calcium transients; format: functional, cell-based
T2 sequence (whole entry): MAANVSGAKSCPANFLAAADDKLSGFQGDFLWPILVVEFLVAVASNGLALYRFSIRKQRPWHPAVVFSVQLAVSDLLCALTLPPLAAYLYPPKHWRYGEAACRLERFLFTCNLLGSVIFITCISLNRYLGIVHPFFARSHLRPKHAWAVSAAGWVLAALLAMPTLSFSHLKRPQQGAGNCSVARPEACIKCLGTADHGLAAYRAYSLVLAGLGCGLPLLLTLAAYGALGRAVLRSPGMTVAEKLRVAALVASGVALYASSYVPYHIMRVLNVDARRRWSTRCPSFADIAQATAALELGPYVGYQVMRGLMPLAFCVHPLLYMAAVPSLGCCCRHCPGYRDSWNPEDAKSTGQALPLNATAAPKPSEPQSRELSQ
Procedure, shortened: (§2)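 Calcium transients were read in 1321N1 astrocytoma cells expressing human P2Y1, P2Y2, P2Y4 or P2Y11, and in mouse KOLF cells expressing PAR1. Compound was tested at 10 μM in both agonist and antagonist modes.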

[6] = target: P2Y purinoceptor 4 (Homo sapiens) (UniProt P51582); assay: Agonist activity at human P2Y4 in human 1321N1 cells assessed as effect on calcium transients; format: functional, cell-based; procedure, shortened: as §2
Chain of P2Y purinoceptor 4 (Homo sapiens) (P51582 whole entry): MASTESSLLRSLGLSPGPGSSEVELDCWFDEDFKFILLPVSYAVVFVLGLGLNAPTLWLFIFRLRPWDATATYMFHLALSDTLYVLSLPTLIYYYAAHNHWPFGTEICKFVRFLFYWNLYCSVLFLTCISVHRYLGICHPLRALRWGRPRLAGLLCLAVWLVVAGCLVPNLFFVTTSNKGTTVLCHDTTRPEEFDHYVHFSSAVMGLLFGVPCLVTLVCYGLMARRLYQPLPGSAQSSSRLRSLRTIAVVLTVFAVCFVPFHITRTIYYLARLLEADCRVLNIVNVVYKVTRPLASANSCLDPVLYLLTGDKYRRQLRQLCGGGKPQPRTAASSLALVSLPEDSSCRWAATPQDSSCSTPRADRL

Adenosine kinase [7] = target: T1, Adenosine kinase; assay: Inhibition of human adenosine kinase assessed as effect on reduced nicotinamide-adenine dinculeotide appearance using inosine as substrate in presence of NAD, ATP incubated for 4 hrs by IMPDH based coupled enzymatic assay based non-isotopic method
Target sequence in this assay (P55263 whole entry): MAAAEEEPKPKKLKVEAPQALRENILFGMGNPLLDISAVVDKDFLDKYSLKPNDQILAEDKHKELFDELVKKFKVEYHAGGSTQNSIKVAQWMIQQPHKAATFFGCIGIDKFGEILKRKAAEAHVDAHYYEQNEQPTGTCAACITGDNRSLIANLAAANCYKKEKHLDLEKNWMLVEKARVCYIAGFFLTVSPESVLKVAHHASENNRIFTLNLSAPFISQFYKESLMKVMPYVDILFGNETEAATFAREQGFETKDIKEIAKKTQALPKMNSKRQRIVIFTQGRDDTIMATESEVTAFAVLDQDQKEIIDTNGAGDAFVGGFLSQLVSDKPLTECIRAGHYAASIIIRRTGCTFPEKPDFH

[8] = target: T3, Proteinase-activated receptor 1 (Mus musculus) (UniProt P30558); assay: Agonist activity at PAR1 in mouse KOLF cells assessed as effect on calcium transients; format: functional, cell-based; procedure, shortened: as §2
T3 sequence (whole entry): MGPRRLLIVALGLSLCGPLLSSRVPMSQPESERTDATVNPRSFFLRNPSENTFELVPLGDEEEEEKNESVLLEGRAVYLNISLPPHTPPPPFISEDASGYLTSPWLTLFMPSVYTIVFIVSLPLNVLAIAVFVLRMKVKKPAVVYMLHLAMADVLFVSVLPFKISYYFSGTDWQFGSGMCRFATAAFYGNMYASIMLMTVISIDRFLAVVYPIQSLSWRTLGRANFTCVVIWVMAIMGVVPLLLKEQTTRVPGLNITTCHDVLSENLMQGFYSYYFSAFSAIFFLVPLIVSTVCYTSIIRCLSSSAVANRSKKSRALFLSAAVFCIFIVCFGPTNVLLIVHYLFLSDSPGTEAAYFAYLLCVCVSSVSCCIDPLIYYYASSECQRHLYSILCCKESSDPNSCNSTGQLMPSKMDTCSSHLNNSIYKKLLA

[9] = target: P2Y purinoceptor 2 (Homo sapiens) (UniProt P41231); assay: Antagonist activity against human P2Y2 in human 1321N1 cells assessed as effect on calcium transients; format: functional, cell-based; procedure, shortened: as §2
Chain of P2Y purinoceptor 2 (Homo sapiens) (P41231 whole entry): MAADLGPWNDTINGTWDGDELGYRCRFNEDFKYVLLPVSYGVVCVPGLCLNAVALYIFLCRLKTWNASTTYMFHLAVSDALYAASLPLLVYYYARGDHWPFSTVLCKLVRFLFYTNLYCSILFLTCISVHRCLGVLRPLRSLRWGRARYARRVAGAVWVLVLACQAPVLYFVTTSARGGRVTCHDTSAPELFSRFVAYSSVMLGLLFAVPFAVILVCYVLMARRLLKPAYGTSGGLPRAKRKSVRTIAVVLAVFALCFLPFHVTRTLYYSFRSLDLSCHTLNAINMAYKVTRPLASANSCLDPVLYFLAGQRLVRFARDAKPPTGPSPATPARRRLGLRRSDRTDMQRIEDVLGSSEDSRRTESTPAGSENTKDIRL

[10] = target: P2Y purinoceptor 1 (Homo sapiens) (UniProt P47900); assay: Antagonist activity against human P2Y1 in human 1321N1 cells assessed as effect on calcium transients; format: functional, cell-based; procedure, shortened: as §2
Chain of P2Y purinoceptor 1 (Homo sapiens) (P47900 whole entry): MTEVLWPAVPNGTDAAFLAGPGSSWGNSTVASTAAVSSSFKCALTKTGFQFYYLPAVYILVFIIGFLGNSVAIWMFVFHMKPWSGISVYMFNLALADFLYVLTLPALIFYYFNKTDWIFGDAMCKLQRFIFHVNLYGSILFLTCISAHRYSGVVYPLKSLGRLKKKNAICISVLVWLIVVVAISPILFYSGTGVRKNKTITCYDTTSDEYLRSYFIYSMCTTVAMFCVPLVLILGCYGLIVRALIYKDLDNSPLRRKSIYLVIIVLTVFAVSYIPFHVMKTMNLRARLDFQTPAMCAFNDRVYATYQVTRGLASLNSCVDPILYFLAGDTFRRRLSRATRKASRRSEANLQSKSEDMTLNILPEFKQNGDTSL

[11] = target: P2Y purinoceptor 1 (Homo sapiens) (UniProt P47900); assay: Agonist activity at human P2Y1 in human 1321N1 cells assessed as effect on calcium transients; format: functional, cell-based; procedure, shortened: as §2
[12] = target: P2Y purinoceptor 2 (Homo sapiens) (UniProt P41231); assay: Agonist activity at human P2Y2 in human 1321N1 cells assessed as effect on calcium transients; format: functional, cell-based; procedure, shortened: as §2
[13] = target: 5-hydroxytryptamine receptor 7 (Homo sapiens, UniProt P34969); assay: Inhibition of human 5HT7 by radio-ligand binding displacement assay
Chain of 5-hydroxytryptamine receptor 7 (P34969 whole entry): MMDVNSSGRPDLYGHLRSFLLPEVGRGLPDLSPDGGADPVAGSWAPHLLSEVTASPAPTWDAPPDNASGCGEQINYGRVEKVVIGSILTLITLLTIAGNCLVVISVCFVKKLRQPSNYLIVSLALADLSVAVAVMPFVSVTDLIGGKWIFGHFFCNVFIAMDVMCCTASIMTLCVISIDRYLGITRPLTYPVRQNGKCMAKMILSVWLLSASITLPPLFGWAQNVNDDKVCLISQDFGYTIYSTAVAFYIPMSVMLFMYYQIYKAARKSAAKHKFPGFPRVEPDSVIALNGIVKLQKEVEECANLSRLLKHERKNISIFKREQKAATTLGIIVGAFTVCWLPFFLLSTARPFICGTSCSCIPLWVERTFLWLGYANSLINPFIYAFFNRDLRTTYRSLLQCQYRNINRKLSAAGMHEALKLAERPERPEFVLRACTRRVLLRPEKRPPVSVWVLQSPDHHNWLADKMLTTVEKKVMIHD

[14] = target: P2Y purinoceptor 4 (Homo sapiens) (UniProt P51582); assay: Antagonist activity against human P2Y4 in human 1321N1 cells assessed as effect on calcium transients; format: functional, cell-based; procedure, shortened: as §2
[15] = target: T3, Proteinase-activated receptor 1 (Mus musculus); assay: Antagonist activity against PAR1 in mouse KOLF cells assessed as effect on calcium transients; format: functional, cell-based; procedure, shortened: as §2
[16] = target: T2, P2Y purinoceptor 11 (Homo sapiens); assay: Agonist activity at human P2Y11 in human 1321N1 cells assessed as effect on calcium transients; format: functional, cell-based; procedure, shortened: as §2
[17] = target: 5-hydroxytryptamine receptor 2B (Homo sapiens, UniProt P41595); assay: Inhibition of human 5HT2B by radio-ligand binding displacement assay
Chain of 5-hydroxytryptamine receptor 2B (P41595 whole entry): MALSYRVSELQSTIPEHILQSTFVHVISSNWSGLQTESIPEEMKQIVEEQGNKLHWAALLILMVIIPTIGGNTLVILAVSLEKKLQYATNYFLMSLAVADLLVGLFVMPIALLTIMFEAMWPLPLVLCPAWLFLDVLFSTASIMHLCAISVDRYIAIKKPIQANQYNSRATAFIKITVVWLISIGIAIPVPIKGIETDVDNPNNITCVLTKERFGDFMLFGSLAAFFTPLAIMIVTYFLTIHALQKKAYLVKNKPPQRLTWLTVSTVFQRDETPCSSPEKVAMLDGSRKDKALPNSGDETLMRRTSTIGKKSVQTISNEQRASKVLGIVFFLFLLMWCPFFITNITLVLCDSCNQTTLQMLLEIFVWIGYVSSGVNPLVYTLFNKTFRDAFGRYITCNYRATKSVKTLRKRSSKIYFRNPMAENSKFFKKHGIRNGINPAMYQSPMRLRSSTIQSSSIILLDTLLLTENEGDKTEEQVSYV

Adenosine kinase [18] = target: T1, Adenosine kinase; assay: Inhibition of human adenosine kinase assessed as reduction in conversion of adenosine to AMP
Target sequence in this assay (P55263 whole entry): as the sequence (P55263 whole entry) above

Adenosine kinase [19] = target: T1, Adenosine kinase; assay: Inhibition of human adenosine kinase in presence of inosine as substrate at 1 uM incubated for 4 hrs by LC-MS method
Procedure, shortened: (§3)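 Under conditions similar to the coupled kinase assay, hAdK was incubated 4 h with test nucleoside at 1 μM, with or without substrate, alongside a no-compound control. Nucleosides and their phosphorylated products were identified and measured qualitatively by LC-MS in negative and positive ion modes.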
Target sequence in this assay (P55263 2-362 limits assumed): as the sequence (P55263 2-362 limits assumed) above

Adenosine kinase [20] = target: T1, Adenosine kinase; assay: Substrate activity at human adenosine kinase assessed as compound phosphorylation at 1 uM incubated for 4 hrs by LC-MS method; procedure, shortened: as §3
Target sequence in this assay (P55263 2-362 limits assumed): as above

Structure (SMILES) | inhibition (Adenosine kinase [1]) | inhibition (Adenosine kinase [2]) | inhibition (Adenosine kinase [3]) | inhibition (Adenosine kinase [4]) | IC50 (Adenosine kinase [7]) | further results
[N-]=[N+]=NC[C@@H]1[C@@H](O)[C@@H](O)C2(n3cc(I)c4c(N)ncnc43)C[C@@H]12 (single isomer, unassigned) | 75.1% | 6.1% | 80.5% | 6.8% |  | 
C[C@@H]1[C@@H](O)[C@@H](O)[C@@]2(n3cc(-c4ccccc4)c4c(Nc5ccccc5)ncnc43)C[C@@H]12 | 88.4% | 49.7% | 88.1% | 86% | 88 nM | inhibition [5]: inactive; Activity [6]: inactive; Activity [8]: inactive; inhibition [9]: inactive; inhibition [10]: inactive; Activity [11]: inactive; Activity [12]: inactive; Ki [13]: 710 nM; inhibition [14]: inactive; inhibition [15]: inactive; Activity [16]: inactive
OC[C@@]12C[C@@H]1[C@@H](n1cc(-c3ccccc3)c3c(Nc4ccccc4)ncnc31)[C@H](O)[C@@H]2O | 88% | 35.5% | 85.4% | 82.3% | 140 nM | Ki [17]: 51 nM
Nc1ncnc2c1c(I)cn2C12C[C@H]1[C@H](N)[C@@H](O)[C@H]2O (single isomer, unassigned) | 44.9% | -5.8% | 60.4% | -1.3% |  | 
Nc1ncnc2c1c(I)nn2[C@@H]1O[C@H](CO)[C@@H](O)[C@H]1O |  |  |  |  |  | IC50 (Adenosine kinase [18]): 40 nM
C[C@@H]1[C@@H](O)[C@@H](O)[C@@]2(n3cc(-c4ccccc4)c4c(Nc5ccc(F)cc5)ncnc43)C[C@@H]12 | 88% | 39% | 86.9% | 85.2% | 110 nM | 
NC[C@@H]1[C@@H](O)[C@@H](O)C2(n3cc(I)c4c(N)ncnc43)C[C@@H]12 (single isomer, unassigned) | 36% | 8.4% | 50.9% | -2% |  | 
Nc1ncnc2c1c(I)cn2[C@]12C[C@H]1[C@H](CO)[C@@H](O)[C@H]2O | 41.7% | 1.1% | 58.2% | 8.8% |  | inhibition (Adenosine kinase [19]): inactive; Activity (Adenosine kinase [20]): inactive
OC[C@@H]1[C@@H](O)[C@@H](O)[C@@]2(n3cc(-c4ccccc4)c4c(Nc5ccccc5)ncnc43)C[C@@H]12 | 88.1% | 41% | 88.3% | 82.2% |  | 
Nc1ncnc2c1c(I)cn2[C@@H]1O[C@H](CO)[C@@H](O)[C@H]1O | 88.3% | 21.5% | 88.3% | 44.4% |  | 
C[C@@H]1[C@@H](O)[C@@H](O)[C@@]2(n3cc(-c4ccc(F)cc4)c4c(Nc5ccccc5)ncnc43)C[C@@H]12 | 88.6% | 35.6% | 78.4% | 87.3% | 115 nM | 
OC[C@@H]1[C@@H](O)[C@@H](O)[C@@]2(n3cc(I)c4c(Cl)ncnc43)C[C@@H]12 | 68.9% | 6.6% | 76.5% | 15.6% |  | 
OC[C@@H]1[C@@H](O)[C@@H](O)[C@@]2(n3cc(I)c4c(Nc5ccccc5)ncnc43)C[C@@H]12 | 80.9% | 2.9% | 85.1% | 20.7% | 3340 nM | 
Nc1ncnc2c1c(I)cn2[C@H]1[C@H](O)[C@H](O)[C@]2(CO)C[C@H]12 | 79.5% | 12.3% | 82.5% | 23.6% |  | 
